For orientation: half-life means the time in which the quantity being followed falls by half. What is called inhibition is the relative decrease from the control value, in per cent. For orientation: IC50 means the point on the concentration scale where inhibition reaches its midpoint.

One series has as its system GTPase KRas (Homo sapiens), P01116 [G12C]. Put plainly: Inhibition of KRAS G12C mutant (unknown origin) assessed as pseudo first order rate constant incubated for 0.02 to 20 hrs in presence of GDP by rapidfire mass spectrometry analysis.
Conditions: not given
In short, it runs like this: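 GDP-bound KRASG12C (2 μM) with 10 μM compound. Intact-protein MS measures covalent adduct at Cys12 after 0.02, 0.2, 2 and 20 h. Conversions between 10% and 90% are converted to kobs/[I] (M–1 s–1) under pseudo-first-order kinetics.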
For `C=CC(=O)N1CC(NC(=O)Cn2cc(C(=O)N(C)Cc3ccccc3)c3cc(Br)ccc32)C1`, the K was determined as 6 M⁻¹ s⁻¹.

Take `C=CC(=O)N1CC(NC(=O)COc2ccc(Br)cc2)C1`: the K turned out to be 0.3 M⁻¹ s⁻¹.

Turning to `C=CC(=O)N1CC(NC(=O)Cn2cc(C(=O)N3CCc4c(F)cccc4C3)c3cc(Br)ccc32)C1`, the K was 247 M⁻¹ s⁻¹.

Take `C=CC(=O)N1CC(NC(=O)Cn2cc(C(=O)N3CCc4cc(Cl)ccc4C3)c3cc(Br)ccc32)C1`: the K stood at 132 M⁻¹ s⁻¹.

For `C=CC(=O)N1CC(NC(=O)Cn2ccc3cc(Br)ccc32)C1`, the K is 2 M⁻¹ s⁻¹.

On to `C=CC(=O)N1CC(NC(=O)Cn2cc(C(=O)N3CCc4c(Cl)cccc4C3)c3cc(Br)ccc32)C1`, for which the K stood at 188 M⁻¹ s⁻¹.

As for `C=CC(=O)N1CC(NC(=O)Cn2cc(C(=O)N3CCc4c(cccc4OC)C3)c3cc(Br)cc(C)c32)C1`, the K was > 400 M⁻¹ s⁻¹.

As to `C=CC(=O)N1CC(NC(=O)COc2ccc(Br)cc2NC(=O)c2cc(C)no2)C1`, the K was 2 M⁻¹ s⁻¹.

On to `C=CC(=O)N1CC(NC(=O)Cn2cc(C(=O)NCCc3ccccc3)c3cc(Br)ccc32)C1`, for which the K stood at 12 M⁻¹ s⁻¹.

For `C=CC(=O)N1CC(NC(=O)Cn2cc(C(=O)N3CCc4cc(F)ccc4C3)c3cc(Br)ccc32)C1`, the K was found to be 326 M⁻¹ s⁻¹.

Tested on in the next series: not listed separately
In words: Half life of compound in phosphate buffer at pH 7.4 in presence of GSH by LC/MS analysis. The format is physicochemical. To be noted: phosphate buffer with GSH. A digest of the protocol:
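Intrinsic thiol reactivity toward 5 mM glutathione. Half-life is taken from the rate at which parent compound disappears.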
Turning to `C=CC(=O)N1CC(NC(=O)Cn2cc(C(=O)N(C)Cc3ccccc3)c3cc(Br)ccc32)C1`, the half-life stood at 1.67 h.

Take `C=CC(=O)N1CC(NC(=O)Cn2cc(C(=O)N3CCc4c(F)cccc4C3)c3cc(Br)ccc32)C1`: the half-life was 1.67 h.

In the case of `C=CC(=O)N1CC(NC(=O)Cn2cc(C(=O)N3CCc4cc(Cl)ccc4C3)c3cc(Br)ccc32)C1`, the half-life is 1.67 h.

As for `C=CC(=O)N1CC(NC(=O)Cn2ccc3cc(Br)ccc32)C1`, the half-life is 1.67 h.

Consider `C=CC(=O)N1CC(NC(=O)Cn2cc(C(=O)N3CCc4c(Cl)cccc4C3)c3cc(Br)ccc32)C1`, for which the half-life is 1.67 h.

In the case of `C=CC(=O)N1CC(NC(=O)Cn2cc(C(=O)N3CCc4c(cccc4OC)C3)c3cc(Br)cc(C)c32)C1`, the half-life stood at 1.67 h.

With `C=CC(=O)N1CC(NC(=O)Cn2cc(C(=O)NCCc3ccccc3)c3cc(Br)ccc32)C1`, the half-life came to 1.67 h.

In the case of `C=CC(=O)N1CC(NC(=O)Cn2cc(C(=O)N3CCc4cc(F)ccc4C3)c3cc(Br)ccc32)C1`, the half-life was found to be 1.67 h.

Another series concerns GTPase KRas (Homo sapiens), P01116 [G12C]. In words: Inhibition of KRAS G12C mutant (unknown origin) at 10 uM incubated for 2 hrs in presence of GDP by rapidfire mass spectrometry analysis relative to control.
Conditions: not given
In short, it runs like this:
(§1)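 GDP-bound KRASG12C (2 μM) incubated with 10 μM compound. Intact-protein mass spectrometry quantifies relative % covalent adduct at Cys12 at the stated time point.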
In the case of `C=CC(=O)N1CC(NC(=O)Cn2cc(C(=O)N(C)Cc3ccccc3)c3cc(Br)ccc32)C1`, the inhibition worked out at 35%.

Take `C=CC(=O)N1CC(NC(=O)Cn2cc(C(=O)N3CCc4c(F)cccc4C3)c3cc(Br)ccc32)C1`: the inhibition came out at 100%.

Take `C=CC(=O)N1CC(NC(=O)Cn2cc(C(=O)N3CCc4cc(Cl)ccc4C3)c3cc(Br)ccc32)C1`: the inhibition was determined as 100%.

Turning to `C=CC(=O)N1CC(NC(=O)Cn2ccc3cc(Br)ccc32)C1`, the inhibition came to 14%.

For `C=CC(=O)N1CC(NC(=O)Cn2cc(C(=O)N3CCc4c(Cl)cccc4C3)c3cc(Br)ccc32)C1`, the inhibition turned out to be 100%.

In the case of `C=CC(=O)N1CC(NC(=O)Cn2cc(C(=O)N3CCc4c(cccc4OC)C3)c3cc(Br)cc(C)c32)C1`, the inhibition was determined as 100%.

As to `C=CC(=O)N1CC(NC(=O)COc2ccc(Br)cc2NC(=O)c2cc(C)no2)C1`, the inhibition was determined as 11%.

For the molecule `C=CC(=O)N1CC(NC(=O)Cn2cc(C(=O)NCCc3ccccc3)c3cc(Br)ccc32)C1`, the inhibition came out at 59%.

Turning to `C=CC(=O)N1CC(NC(=O)Cn2cc(C(=O)N3CCc4cc(F)ccc4C3)c3cc(Br)ccc32)C1`, the inhibition turned out to be 100%.

The test system is the same in another series. Put plainly: Inhibition of KRAS G12C mutant (unknown origin) at 10 uM incubated for 20 hrs in presence of GDP by rapidfire mass spectrometry analysis relative to control.
Conditions: not given
A digest of the protocol: as §1
On to `C=CC(=O)N1CC(NC(=O)Cn2cc(C(=O)N(C)Cc3ccccc3)c3cc(Br)ccc32)C1`, for which the inhibition was found to be 100%.

As to `C=CC(=O)N1CC(NC(=O)Cn2cc(C(=O)N3CCc4c(F)cccc4C3)c3cc(Br)ccc32)C1`, the inhibition is 100%.

On to `C=CC(=O)N1CC(NC(=O)Cn2cc(C(=O)N3CCc4cc(Cl)ccc4C3)c3cc(Br)ccc32)C1`, for which the inhibition is 100%.

On to `C=CC(=O)N1CC(NC(=O)Cn2ccc3cc(Br)ccc32)C1`, for which the inhibition stood at 67%.

As for `C=CC(=O)N1CC(NC(=O)Cn2cc(C(=O)N3CCc4c(Cl)cccc4C3)c3cc(Br)ccc32)C1`, the inhibition was found to be 100%.

As to `C=CC(=O)N1CC(NC(=O)Cn2cc(C(=O)N3CCc4c(cccc4OC)C3)c3cc(Br)cc(C)c32)C1`, the inhibition worked out at 100%.

As for `C=CC(=O)N1CC(NC(=O)COc2ccc(Br)cc2NC(=O)c2cc(C)no2)C1`, the inhibition stood at 63%.

Regarding `C=CC(=O)N1CC(NC(=O)Cn2cc(C(=O)NCCc3ccccc3)c3cc(Br)ccc32)C1`, the inhibition was found to be 100%.

Regarding `C=CC(=O)N1CC(NC(=O)Cn2cc(C(=O)N3CCc4cc(F)ccc4C3)c3cc(Br)ccc32)C1`, the inhibition was 100%.

For the next series, the target named is GTPase KRas (Homo sapiens, UniProt P01116, C118A/G12C). In words: Inhibition of GDP bound N terminal His-tagged KRAS G12C/C118A mutant (unknown origin) (1 to 169 residues) assessed as reduction in SOS-mediated guanine nucleotide exchange preincubated for 2 hrs followed by addition of SOS and GTP and measured after 1 hr by alphascreen assay.
Conditions: not given
In short, it runs like this:
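Inhibitor preincubated with protein 2 h, then SOS1 and GTP added to exchange GTP into the nucleotide site. GTP loading read as proximity of RAF Ras-binding domain, which binds only active KRAS. IC50 from dose response.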
A general note: Bead proximity is the source of the signal in Alpha formats.
For `C=CC(=O)N1CC(NC(=O)Cn2ccc3cc(Br)ccc32)C1`, the IC50 is > 250 µM.

Another series has as its system GTPase KRas (Homo sapiens), P01116 [G12C]. Put plainly: Inhibition of KRAS G12C mutant (unknown origin) at 10 uM incubated for 0.2 hrs in presence of GDP by rapidfire mass spectrometry analysis relative to control.
Conditions: not given
In short, it runs like this: as §1
In the case of `C=CC(=O)N1CC(NC(=O)Cn2cc(C(=O)N3CCc4c(F)cccc4C3)c3cc(Br)ccc32)C1`, the inhibition was found to be 77%.

Turning to `C=CC(=O)N1CC(NC(=O)Cn2cc(C(=O)N3CCc4cc(Cl)ccc4C3)c3cc(Br)ccc32)C1`, the inhibition was 55%.

Take `C=CC(=O)N1CC(NC(=O)Cn2cc(C(=O)N3CCc4c(Cl)cccc4C3)c3cc(Br)ccc32)C1`: the inhibition stood at 67%.

As to `C=CC(=O)N1CC(NC(=O)Cn2cc(C(=O)N3CCc4c(cccc4OC)C3)c3cc(Br)cc(C)c32)C1`, the inhibition is 100%.

Take `C=CC(=O)N1CC(NC(=O)Cn2cc(C(=O)N3CCc4cc(F)ccc4C3)c3cc(Br)ccc32)C1`: the inhibition amounted to 86%.

The values are drawn from ChEMBL document CHEMBL4364340, “Discovery of N-(1-Acryloylazetidin-3-yl)-2-(1H-indol-1-yl)acetamides as Covalent Inhibitors of KRASG12C” (ACS Med Chem Lett, 2019).
